Assay results as given in ChEMBL document CHEMBL3108716, “Anti-inflammatory and chondroprotective activity of (+)-α-pinene: structural and enantiomeric selectivity” (2014).
Calls of active or inactive are those of the source. No cut-off for these calls is given here.

Columns and labels:
[1] = target: T1, c-Jun N-terminal kinase, JNK (Homo sapiens) (UniProt P45983+P53779+P45984); assay: Inhibition of IL-1beta-induced JNK phosphorylation in human primary chondrocytes at 200 ug/ml by Western blotting analysis relative to IL-1beta treated control; type: cell-based; conditions: values are per cent of control
C28/I2 [2] = assay: Inhibition of NFkappaB activation in human C28/I2 cells assessed as reduction of IL-1beta-induced IkappaBalpha phosphorylation at 200 ug/ml after 30 mins by Western blotting analysis relative to IL-1beta treated control; values are per cent of control
Homo sapiens [3] = organism: Homo sapiens; assay: Antiinflammatory activity against human primary chondrocytes assessed as inhibition of IL-1beta-induced iNOS protein expression level after 30 mins by Western blotting analysis relative to IL-1beta treated control; type: functional
Method in brief: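 Serum-starved primary human chondrocytes pretreated 30 min with compound in DMSO (≤0.1% final), then IL-1β 10 ng/mL for 24 h. Total extracts immunoblotted with mouse monoclonal anti-human iNOS and detected by chemifluorescence. Band intensity normalized to β-tubulin or actin and expressed relative to IL-1β alone. Mean ± SEM, ≥4 independent experiments; paired t test.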

[4] = Antiinflammatory activity against human primary chondrocytes assessed as inhibition of IL-1beta-induced NO production at 200 ug/ml after 30 mins by Griess method relative to IL-1beta treated control; values are per cent of control; conditions: 0.5 h
[5] = target: MAP kinase p38 (Homo sapiens) (UniProt O15264+Q15759+Q16539+P53778); assay: Inhibition of IL-1beta-induced p38 MAPK phosphorylation in human primary chondrocytes at 200 ug/ml by Western blotting analysis relative to IL-1beta treated control; type: cell-based
Homo sapiens [6] = organism: Homo sapiens; assay: Antiinflammatory activity against human primary chondrocytes assessed as inhibition of IL-1beta-induced NO production at 10 to 25 ug/ml after 30 mins by Griess method; type: functional
Homo sapiens [7] = organism: Homo sapiens; assay: Antiinflammatory activity against human primary chondrocytes assessed as inhibition of IL-1beta-induced iNOS mRNA expression after 30 mins by Western blotting analysis relative to IL-1beta treated control; type: functional
[8] = target: T1, c-Jun N-terminal kinase, JNK (Homo sapiens); assay: Inhibition of JNK activation in human primary chondrocytes assessed as reduction of IL-1beta-induced MMP1 mRNA expression at 200 ug/ml by quantitative RT-PCR analysis relative to IL-1beta treated control; type: cell-based
Method in brief: (§1)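 Serum-starved primary human chondrocytes exposed 12 h to IL-1β 10 ng/mL with or without 200 μg/mL compound, the compound added 30 min before the stimulus. MMP-1 and MMP-13 mRNA quantified by RT-PCR and expressed versus IL-1β-treated cells. Mean ± SEM of at least four independent experiments; paired t test.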

Homo sapiens [9] = organism: Homo sapiens; assay: Inhibition of NFkappaB activation in human primary chondrocytes assessed as reduction of IL-1beta-induced MMP1 mRNA expression at 200 ug/ml by quantitative RT-PCR analysis relative to IL-1beta treated control; type: cell-based; method in brief: as §1
[10] = Antiinflammatory activity against human primary chondrocytes assessed as IL-1beta-induced iNOS protein expression level after 30 mins by Western blotting analysis relative to IL-1beta treated control
Homo sapiens [11] = organism: Homo sapiens; assay: Antiinflammatory activity against human primary chondrocytes assessed as inhibition of IL-1beta-induced NO production after 30 mins by Griess method; type: functional
C28/I2 [12] = assay: Inhibition of NFkappaB activation in human C28/I2 cells assessed as reduction of IL-1beta-induced protein-DNA complex formation at 200 ug/ml after 30 mins by ELISA relative to IL-1beta treated control; type: cell-based
Method in brief: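 C28/I2 cells pretreated 30 min ± 200 μg/mL compound, then IL-1β 10 ng/mL for 30 min. Nuclear extracts incubated with biotinylated NF-κB consensus oligonucleotide in a colorimetric ELISA-type binding assay; absorbance taken as amount of active NF-κB–DNA complexes. Specificity checked with 10-fold molar excess of unlabeled wild-type or mutant oligonucleotide. Mean ± SEM, four experiments.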

[13] = target: T1, c-Jun N-terminal kinase, JNK (Homo sapiens); assay: Inhibition of JNK activation in human primary chondrocytes assessed as reduction of IL-1beta-induced MMP13 mRNA expression at 200 ug/ml by quantitative RT-PCR analysis relative to IL-1beta treated control; type: cell-based; method in brief: as §1
[14] = Chondroprotective activity in human primary chondrocytes assessed as effect on IL-1beta-induced collagen2/1 mRNA expression at 200 ug/ml by quantitative RT-PCR analysis relative to IL-1beta treated control; type: functional
Method in brief: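 Primary human chondrocytes treated 24 h with IL-1β 10 ng/mL with or without 200 μg/mL compound after a 30 min pretreatment; TIMP-1, collagen I and collagen II mRNA measured by RT-PCR relative to IL-1β-only cells. The collagen II/collagen I mRNA ratio served as a differentiation index. Mean ± SEM of ≥4 independent experiments; paired t test.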

Homo sapiens [15] = organism: Homo sapiens; assay: Inhibition of NFkappaB activation in human primary chondrocytes assessed as reduction of IL-1beta-induced MMP13 mRNA expression at 200 ug/ml by quantitative RT-PCR analysis relative to IL-1beta treated control; type: cell-based; method in brief: as §1

With `CC1=CC[C@H]2C[C@@H]1C2(C)C` as the compound, how does the response, % of control [1] read?
The response, % of control was 65.8%.

And the level, % of control (C28/I2 [2])?
Its level, % of control is 58.4%.

And the inhibition (Homo sapiens [3])?
Its inhibition is “Active”.

What about the level, % of control at 200 µg/mL [4] of the same compound?
The level, % of control at 200 µg/mL was 58.1%.

And the inhibition [5]?
The inhibition was “inactive”.

With `C=C1C(O)CC2CC1C2(C)C` (configuration not stated) as the compound, how does the inhibition (Homo sapiens [6]) read?
Its inhibition is “inactive”.

Which inhibition (Homo sapiens [6]) does the source give for `CC1(C)C2CC=C(CO)C1C2` (configuration not stated) here?
The inhibition was “inactive”.

For `CC1(C)[C@@H]2CC=C(C=O)[C@H]1C2`, which inhibition (Homo sapiens [6]) is on record?
The inhibition was “inactive”.

For `CC1(C)[C@H]2CC[C@@H](CO)[C@H]1C2`, which inhibition (Homo sapiens [6]) is on record?
Its inhibition is “inactive”.

Which inhibition (Homo sapiens [6]) does the source give for `CC1=C[C@@H](O)[C@@H]2C[C@@H]1C2(C)C` here?
The inhibition was “inactive”.

For `C[C@H]1CC[C@H]2C[C@@H]1C2(C)C`, which inhibition (Homo sapiens [3]) is on record?
The inhibition was “Active”.

And the inhibition (Homo sapiens [6])?
Its inhibition is “inactive”.

With `CC1=CCC2CC1C2(C)C` (racemic) [ALPHA-PINENE] as the compound, how does the level, % of control at 200 µg/mL [4] read?
Its level, % of control at 200 µg/mL is 40.6%.

With `C=C1CCC2CC1C2(C)C` (racemic) [BETA-PINENE] as the compound, how does the level, % of control at 200 µg/mL [4] read?
Its level, % of control at 200 µg/mL is 76.8%.

Which inhibition (Homo sapiens [7]) does the source give for `CC1=CC[C@@H]2C[C@H]1C2(C)C` [1R-(+)-ALPHA-PINENE] here?
Its inhibition is “Active”.

And the response, % of control [1]?
The response, % of control was 51.3%.

And the inhibition [8]?
The inhibition was “Active”.

And the level, % of control (C28/I2 [2])?
Its level, % of control is 33.6%.

What about the inhibition (Homo sapiens [9]) of the same compound?
The inhibition was “Active”.

And the Activity [10]?
The Activity was 24.4%.

And the level, % of control at 200 µg/mL [4]?
The level, % of control at 200 µg/mL was 31.5%.

And the inhibition (Homo sapiens [11])?
Its inhibition is “Dose-dependent effect”.

What about the inhibition (C28/I2 [12]) of the same compound?
Its inhibition is “Active”.

And the inhibition [13]?
The inhibition was “Active”.

And the “fold change (FC)” value [14]?
Its value is 2.6.

What about the inhibition [5] of the same compound?
The inhibition was “inactive”.

What about the inhibition (Homo sapiens [15]) of the same compound?
The inhibition was “Active”.
